The source made the active and inactive calls. The rule behind the calls is not given here. Numbered stars: 1 amine (or outer) side, 2 acyl side, 3 side chain; on linkers, the order of the positions; unused ones are H or OH. Square brackets hold non-standard residues; d marks the D form. Peptide text beside a SMILES is read from it. X1 = N[C@@H](Cc1ccccc1)CN(CC(=O)[*:2])[*:1]; Ava = NCCCCC(=O)O; GABA = NCCCC(=O)O; βAla = NCCC(=O)O
Key:
Type in all cases: functional
Mus musculus [1] = species: Mus musculus; assay: The maximal effect induced by an agonist expressed as percent inhibition of electrically induced twitches.
How it was run: (§1)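 Vas deferens from Swiss male mice (25–30 g), prepared per Hughes, in Mg2+-free Krebs (95% O2/5% CO2, pH 7.4) at 33 °C, 0.3 g resting tension. Field stimulation via platinum ring electrodes: supramaximal 1-ms pulses, 0.1 Hz. Isotonic twitch recording. After ~2 h equilibration, cumulative concentration–response curves in 0.5 log steps. Mean ± SEM of at least four experiments; pEC50 with 95% confidence limits.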

Mus musculus [2] = species: Mus musculus; assay: Antagonist effect in the electrically stimulated mouse vas deferens;I = Inactive at 10 uM
Mus musculus [3] = species: Mus musculus; assay: The maximal effect induced by an agonist expressed as percent inhibition of electrically induced twitches;I = Inactive at 10 uM; how it was run: as §1
Mus musculus [4] = species: Mus musculus; assay: Agonist effect in the electrically stimulated mouse vas deferens.;I = Inactive at 10 uM; how it was run: as §1
Mus musculus [5] = species: Mus musculus; assay: Antagonist effect in the electrically stimulated mouse vas deferens; Inactive at 10 uM
Mus musculus [6] = species: Mus musculus; assay: Agonist effect in the electrically stimulated mouse vas deferens. (CL95%); how it was run: as §1
Mus musculus [7] = species: Mus musculus; assay: The maximal effect induced by an agonist expressed as percent inhibition of electrically induced twitches; how it was run: as §1
Mus musculus [8] = species: Mus musculus; assay: Agonist effect in the electrically stimulated mouse vas deferens. (CL95%); Inactive at 10 uM; how it was run: as §1
Mus musculus [9] = species: Mus musculus; assay: The maximal effect induced by an agonist expressed as percent inhibition of electrically induced twitches; Inactive at 10 uM; how it was run: as §1
Mus musculus [10] = species: Mus musculus; assay: Antagonist effect in the electrically stimulated mouse vas deferens; conditions: read-out: pA2 (converted)

Row | Log EC50 (Mus musculus [8]) | Molecule | pA2 (Mus musculus [5]) | Emax (Mus musculus [9]) | also measured
1 | – | C[C@H](NC(=O)CNC(=O)[C@@H](NC(=O)[C@H](Cc1ccccc1)NC(=O)CNC(=O)CNC(=O)[C@@H](N)Cc1ccccc1)[C@@H](C)O)C(=O)N[C@@H](CCCNC(=N)N)C(=O)N[C@@H](CCCCN)C(=O)N[C@@H](CO)C(=O)N[C@@H](C)C(=O)N[C@@H](CCCNC(=N)N)C(=O)N[C@@H](CCCCN)C(N)=O | – | – | Emax (Mus musculus [1]): -84
2 | – | C[C@H](NC(=O)CNC(=O)[C@@H](NC(=O)[C@H](Cc1ccccc1)NC(=O)CNC(=O)[C@@H](Cc1ccccc1)NC(=O)[C@@H](N)Cc1ccccc1)[C@@H](C)O)C(=O)N[C@@H](CCCN=C(N)N)C(=O)N[C@@H](CCCCN)C(=O)N[C@@H](CO)C(=O)N[C@@H](C)C(=O)N[C@@H](CCCN=C(N)N)C(=O)N[C@@H](CCCCN)C(N)=O | – | – | pA2 (Mus musculus [2]): inactive; Emax (Mus musculus [3]): inactive; Log EC50 (Mus musculus [4]): inactive
3 | – | C[C@H](NC(=O)CNC(=O)[C@@H](NC(=O)[C@H](Cc1ccccc1)NC(=O)CNC(=O)[C@H](Cc1ccccc1)NC(=O)[C@@H](N)Cc1ccccc1)[C@@H](C)O)C(=O)N[C@@H](CCCN=C(N)N)C(=O)N[C@@H](CCCCN)C(=O)N[C@@H](CO)C(=O)N[C@@H](C)C(=O)N[C@@H](CCCN=C(N)N)C(=O)N[C@@H](CCCCN)C(N)=O | – | – | pA2 (Mus musculus [2]): inactive; Emax (Mus musculus [3]): inactive; Log EC50 (Mus musculus [4]): inactive
4 | – | C[C@H](NC(=O)CNC(=O)[C@@H](NC(=O)[C@H](Cc1ccccc1)NC(=O)[C@@H](Cc1ccccc1)NC(=O)CNC(=O)[C@@H](N)Cc1ccccc1)[C@@H](C)O)C(=O)N[C@@H](CCCN=C(N)N)C(=O)N[C@@H](CCCCN)C(=O)N[C@@H](CO)C(=O)N[C@@H](C)C(=O)N[C@@H](CCCN=C(N)N)C(=O)N[C@@H](CCCCN)C(N)=O (H-FG[dF]FTGARKSARK-NH2) | inactive | – | EC50 (Mus musculus [6]): 2090 nM; Emax (Mus musculus [7]): -75
5 | inactive | C[C@H](NC(=O)CNC(=O)[C@@H](NC(=O)[C@H](Cc1ccccc1)NC(=O)CCCCNC(=O)[C@@H](N)Cc1ccccc1)[C@@H](C)O)C(=O)N[C@@H](CCCN=C(N)N)C(=O)N[C@@H](CCCCN)C(=O)N[C@@H](CO)C(=O)N[C@@H](C)C(=O)N[C@@H](CCCN=C(N)N)C(=O)N[C@@H](CCCCN)C(N)=O (H-F[Ava]FTGARKSARK-NH2) | inactive | inactive | –
6 | inactive | C[C@H](NC(=O)CNC(=O)[C@@H](NC(=O)[C@H](Cc1ccccc1)NC(=O)CCCNC(=O)[C@@H](N)Cc1ccccc1)[C@@H](C)O)C(=O)N[C@@H](CCCN=C(N)N)C(=O)N[C@@H](CCCCN)C(=O)N[C@@H](CO)C(=O)N[C@@H](C)C(=O)N[C@@H](CCCN=C(N)N)C(=O)N[C@@H](CCCCN)C(N)=O (H-F[GABA]FTGARKSARK-NH2) | inactive | inactive | –
7 | inactive | C[C@H](NC(=O)CNC(=O)[C@@H](NC(=O)[C@H](Cc1ccccc1)NC(=O)CCNC(=O)[C@@H](N)Cc1ccccc1)[C@@H](C)O)C(=O)N[C@@H](CCCN=C(N)N)C(=O)N[C@@H](CCCCN)C(=O)N[C@@H](CO)C(=O)N[C@@H](C)C(=O)N[C@@H](CCCN=C(N)N)C(=O)N[C@@H](CCCCN)C(N)=O (H-F[βAla]FTGARKSARK-NH2) | inactive | inactive | –
8 | inactive | C[C@H](NC(=O)CNC(=O)[C@@H](NC(=O)[C@H](Cc1ccccc1)NC(=O)CNC(=O)CNC[C@@H](N)Cc1ccccc1)[C@@H](C)O)C(=O)N[C@@H](CCCN=C(N)N)C(=O)N[C@@H](CCCCN)C(=O)N[C@@H](CO)C(=O)N[C@@H](C)C(=O)N[C@@H](CCCN=C(N)N)C(=O)N[C@@H](CCCCN)C(N)=O (H-[X1]GFTGARKSARK-NH2) | – | inactive | Kb (Mus musculus [10]): 178 nM
9 | – | CC(NC(=O)CNC(=O)[C@@H](NC(=O)[C@H](Cc1ccccc1)NC(=O)CNC(=O)C(C)NC(=O)[C@@H](N)Cc1ccccc1)[C@@H](C)O)C(=O)N[C@@H](CCCN=C(N)N)C(=O)N[C@@H](CCCCN)C(=O)N[C@@H](CO)C(=O)NC(C)C(=O)N[C@@H](CCCN=C(N)N)C(=O)N[C@@H](CCCCN)C(N)=O (stereo in doubt) | – | – | EC50 (Mus musculus [6]): 1000 nM; Emax (Mus musculus [1]): -81
10 | inactive | C[C@H](NC(=O)CNC(=O)[C@@H](NC(=O)C(Cc1ccccc1)NC(=O)CNC(=O)CNC[C@H](N)Cc1ccccc1)[C@@H](C)O)C(=O)N[C@@H](CCCN=C(N)N)C(=O)N[C@@H](CCCCN)C(=O)N[C@@H](CO)C(=O)N[C@@H](C)C(=O)N[C@@H](CCCN=C(N)N)C(=O)N[C@@H](CCCCN)C(N)=O (stereo in doubt) | inactive | inactive | –
11 | – | CC(C)C[C@H](NC(=O)[C@H](CCCCN)NC(=O)[C@H](CCCNC(=N)N)NC(=O)[C@H](C)NC(=O)[C@H](CO)NC(=O)[C@H](CCCCN)NC(=O)[C@H](CCCNC(=N)N)NC(=O)[C@H](C)NC(=O)CNC(=O)[C@@H](NC(=O)[C@H](Cc1ccccc1)NC(=O)CNC(=O)CNC(=O)[C@@H](N)Cc1ccccc1)[C@@H](C)O)C(=O)N[C@@H](C)C(=O)N[C@@H](CC(N)=O)C(=O)N[C@@H](CCC(N)=O)C(=O)O [NOCICEPTIN] | – | – | Emax (Mus musculus [1]): -83
12 | inactive | H-FFTGARKSARK-NH2 | inactive | inactive | –
13 | inactive | H-FGFFTGARKSARK-NH2 | inactive | inactive | –
14 | – | H-FGGGFTGARKSARK-NH2 | inactive | – | EC50 (Mus musculus [6]): 3240 nM; Emax (Mus musculus [1]): -73
15 | inactive | H-FPFTGARKSARK-NH2 | inactive | inactive | –
